According to ChEMBL document CHEMBL2157975 (Bioorg Med Chem Lett, 2012):
pIC50: −log10 of the molar value.

Experiments:
[1] = Metabolic stability in human hepatic microsomes assessed as compound remaining at 60 mins; format: ADME; conditions: liver microsomes, read-out: Stability
Method in brief: (§1)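 Test compound incubated with liver microsomes, human or mouse according to the line (the text also calls these liver homogenates). Read-out was the percentage of parent compound remaining after 60 min.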

[2] = biological target: Kappa-type opioid receptor (Homo sapiens) (UniProt P41145); experiment: Binding affinity to kappa-opioid receptor at 10 uM
[3] = Binding affinity to benzodiazepinone receptor at 10 uM
[4] = Metabolic stability in plasma; format: ADME, cell-free
[5] = biological target: T1, Apelin receptor (Homo sapiens) (UniProt P35414); experiment: Antagonist activity at APJ receptor assessed as inhibition of apelin13-induced cAMP accumulation; format: functional
T1 sequence (whole entry): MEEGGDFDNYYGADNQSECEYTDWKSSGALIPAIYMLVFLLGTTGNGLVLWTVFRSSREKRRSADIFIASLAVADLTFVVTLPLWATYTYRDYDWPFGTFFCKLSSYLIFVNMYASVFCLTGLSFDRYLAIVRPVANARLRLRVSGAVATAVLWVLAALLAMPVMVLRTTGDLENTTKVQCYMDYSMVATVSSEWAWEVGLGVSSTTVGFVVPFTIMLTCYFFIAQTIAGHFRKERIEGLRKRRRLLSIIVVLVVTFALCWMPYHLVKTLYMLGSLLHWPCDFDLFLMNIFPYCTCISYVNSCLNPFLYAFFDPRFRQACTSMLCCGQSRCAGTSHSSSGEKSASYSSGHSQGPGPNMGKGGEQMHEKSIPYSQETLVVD

[6] = biological target: T2, Type-1 angiotensin II receptor (Homo sapiens, UniProt P30556); experiment: Inhibition of AT1 receptor
T2 sequence (P30556 whole entry): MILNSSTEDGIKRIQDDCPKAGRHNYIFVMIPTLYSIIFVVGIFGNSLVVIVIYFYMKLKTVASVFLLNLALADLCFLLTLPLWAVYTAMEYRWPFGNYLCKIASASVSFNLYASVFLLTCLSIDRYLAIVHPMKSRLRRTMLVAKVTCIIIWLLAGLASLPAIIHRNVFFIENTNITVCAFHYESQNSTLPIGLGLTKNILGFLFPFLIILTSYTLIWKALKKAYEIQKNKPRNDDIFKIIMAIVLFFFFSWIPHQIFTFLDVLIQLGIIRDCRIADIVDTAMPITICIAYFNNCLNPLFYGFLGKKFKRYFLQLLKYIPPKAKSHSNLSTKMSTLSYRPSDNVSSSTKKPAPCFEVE

Plasma = experiment: Plasma protein binding in mouse; format: ADME, cell-free
Hepatocyte = experiment: Cytotoxicity against human hepatocytes; format: cell-based
[7] = Metabolic stability in mouse hepatic microsomes assessed as compound remaining at 60 mins; format: ADME; conditions: liver microsomes, read-out: Stability; method in brief: as §1

Chain of Kappa-type opioid receptor (Homo sapiens) (P41145 whole entry): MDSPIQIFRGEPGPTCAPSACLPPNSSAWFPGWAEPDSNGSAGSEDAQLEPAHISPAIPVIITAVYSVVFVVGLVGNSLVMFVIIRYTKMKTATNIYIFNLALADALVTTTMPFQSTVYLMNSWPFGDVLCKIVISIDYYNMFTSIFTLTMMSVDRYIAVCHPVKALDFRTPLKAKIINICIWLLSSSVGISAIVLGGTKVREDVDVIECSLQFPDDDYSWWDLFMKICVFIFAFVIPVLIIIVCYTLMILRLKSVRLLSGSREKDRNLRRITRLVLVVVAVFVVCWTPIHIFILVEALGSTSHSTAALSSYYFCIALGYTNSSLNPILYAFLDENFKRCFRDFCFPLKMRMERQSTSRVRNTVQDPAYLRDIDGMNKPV

SMILES: O=C(Oc1coc(CSc2ncccn2)cc1=O)c1ccc([N+](=O)[O-])cc1
- remaining at 1 h [1]: 4.2%
- Activity [2]: < 50%
- Activity [3]: < 70%
- Stability [4]: 42.2%
- inhibition [5]: Dose-dependent effect
- pIC50 [6]: < 4.10
- PPB (Plasma): 99.1%
- Activity (Hepatocyte): > 50 µM
- remaining at 1 h [7]: 4.9%
